Shown are actives, neighbours in structure and some others; about 11% of the full set was active somewhere.
WT yeast gro inh = growth inhibition of WT yeast, mitochondrial fusion screen; 2.1% of 190,000 active; mitochondrial fusion phenotypic screen, WT strain; inhibition, % at 10 µM; AID 1362; in the data active means inhibition above about 58%; tested in S. cerevisiae
G6PDH counter = inhibits Leuconostoc G6PDH, flagging false hits in G6PDH-based assays | inhibition, % at 5 µM | Purified L. mesenteroides G6PDH, diaphorase/resazurin coupled fluorescence, 45 min | 0.12% of 200,000 active
Lmaj promast = reduces viability of Leishmania major promastigotes; resazurin fluorescence viability; inhibition, % at 10 µM; 9% of 200,000 active; AID 1063;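 further: promastigotes grown with compound for 44 hours at 28 °C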
Diaphorase act = counter-screen for diaphorase-based assays: diaphorase activators and chemical reducers. Diaphorase/resazurin coupled assay, resorufin fluorescence, 16 min; hits give high values; 1 = vehicle wells, 0 = NADH-free wells. activation factor at 20 µM. 0.005% of 190,000 active. AID 1229;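 active means diaphorase activity raised at least twofold by the compound at 20 µM; inactive means activation factor below 2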
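System – purified diaphorase enzyme from Clostridium kluyveri · Input – enzyme 0.07 U/mL final · Also added – final NADH 0.114 mM, resazurin 0.1 mM · Measured by – fluorescence of resorufin, 544 nm excitation, 590 nm emission · Timing – 16 min enzyme reaction, ambient temperature · Measure – resorufin increase flagging diaphorase activators or reducers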
Diaphorase inh = inhibits diaphorase or chemically oxidizes, flagging diaphorase assay artifacts. diaphorase resazurin-to-resorufin fluorescence, NADH, 16 min; bacterial (C. kluyveri) enzyme, not human. inhibition, % at 20 µM. 0.69% of 190,000 active. AID 1217;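 active means primary screen inhibition at 20 µM above a set limit, cut at about 50% in these data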
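Detection: fluorescence of resorufin formed from resazurin, Ex 544/Em 590 nm; test system: Clostridium kluyveri diaphorase enzyme; amount: 0.14 U/mL diaphorase, enzyme working solution; times: 16-min room-temperature incubation before reading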
Each line names hits and unclear results; the compound was inactive in the other large screens. Unless noted, no stated cut-off is given here; in the data, active means inhibition above about 50%; inactive means the rest.

CCCc1cc(-c2nc(-c3ccc(Br)cc3)cs2)ccn1	WT yeast gro inh 69, Lmaj promast 60
CC(=O)c1cccc(Nc2nc(-c3cccc([N+](=O)[O-])c3)cs2)c1	none
COc1cccc(CN2CCN(C3CCN(c4cccc(C)c4C)CC3)CC2CCO)c1 (centres undefined)	Lmaj promast 92
COc1ccc(OCC(=O)NNC(=O)c2cccc(O)c2)cc1	none
COc1cc(/C=C(\CC(=O)O)c2nc3ccccc3s2)cc(OC)c1O	none
COCc1cc(=O)n2[nH]c(-c3cccc(Br)c3)cc2n1	Lmaj promast 100
O=[N+]([O-])c1cccc(-c2nc(NCc3ccccc3)c3ccccc3n2)c1	Lmaj promast 58
COc1ccc(S(=O)(=O)N2Cc3ccccc3CC2C(=O)Nc2nccs2)cc1 (centres undefined)	Lmaj promast 99
O=C(N/N=C/c1cc(Cl)ccc1O)C(=O)Nc1ccccc1OC(F)(F)C(F)F	Lmaj promast 99
CC(Cc1cccs1)NC(=O)Nc1ccc(Cl)c(Cl)c1 (centres undefined)	Lmaj promast 61
CC(C)C(c1nnnn1Cc1ccco1)N1CCN(c2cccc(Cl)c2)CC1 (centres undefined)	Lmaj promast 85
CC1COC(=O)C(NNc2ccc(Cl)c(Cl)c2)=N1 (centres undefined)	Lmaj promast 100
Cc1cc2cc(C)c3nnc(SCC(=O)Nc4ccc(S(=O)(=O)N5CCCCC5)cc4)n3c2cc1C	Lmaj promast 55.9
Cc1ccc(O)c(C(=O)c2coc(=N)c(C(=O)NC(C)C)c2)c1	Lmaj promast 71
C(=N\NC1=Nc2cccc3cccc1c23)/c1ccccn1	WT yeast gro inh 68.3, Lmaj promast 100.3
COc1ccc(C(=S)N2CCCCCC2)cc1	none
Nc1nc(SCC(=O)N2CCCc3ccccc32)n(-c2ccccc2)n1	none
Cc1sc2cc3c(c(C(=O)c4ccccc4)[n+]2c1C)-c1cccc2cccc-3c12	WT yeast gro inh 70, Lmaj promast 100
Cc1ccc2c(c1)N(CC(=O)NCc1cccnc1)C(=O)CO2	none
O=C(Cc1ccccc1[N+](=O)[O-])NCc1ccco1	none
Cc1cc(OCCOCCNC(C)C)cc(C)c1Cl	Lmaj promast 98.0 (no result: WT yeast gro inh)
FC(F)Oc1ccccc1NC(=S)Nc1cccnc1	none
COc1ccccc1C1(CC(=O)O)CCOC(C(C)C)C1 (centres undefined)	none
CN(C)S(=O)(=O)c1ccc(C(=O)Nc2nnc(-c3ccco3)o2)cc1	none
Cn1c(/C=C/c2ccc([N+](=O)[O-])o2)nc2ccccc2c1=O	Lmaj promast 100.5
CCN(CC)S(=O)(=O)c1ccc(C(=O)OCC(=O)Nc2ccc(-c3nc4ccc(C)cc4s3)cc2)cc1	Lmaj promast 58
C=CCc1cc(C=O)cc(OCC)c1OCc1ccc(Cl)cc1	Lmaj promast 86
CCC(O)CNc1nc(-n2nc(C)cc2C)nc2sc3c(c12)CCCC3 (centres undefined)	none (no result: WT yeast gro inh, Lmaj promast)
Cc1ccc(NC(=S)NCC(C)C)cc1	Lmaj promast 78
Cc1cc(C)n2nc(SCc3nnc(SCc4ccccc4Cl)s3)nc2n1	Diaphorase inh 58.1
O=C(Nc1nccs1)c1cccc(N2C(=O)C3C4C=CC(C4)C3C2=O)c1 (centres undefined)	Lmaj promast 51
COc1ccc(CCNC(=O)C2CCN(S(C)(=O)=O)CC2)cc1OC	none
CCOC(=O)N1CCC(NC(=O)CCC(=O)N2CCOc3ccc(Cl)cc32)CC1	none
CCCNC(=O)Nc1cc(OCC)c(N2CCOCC2)cc1OCC	none
COc1cc(CC(=O)N/N=C/c2ccc([N+](=O)[O-])cc2)c([N+](=O)[O-])cc1OC	none
O=C(Nc1ccc(NC(=S)NC(=O)c2cccs2)cc1)c1ccccc1	none
O=C(Nc1cccnc1)/C(N=Nc1cccnc1)=C(\O)c1ccccc1	none
CCCCN(C)C1CCN(C(=S)Nc2cccc(OC)c2)CC1	Lmaj promast 80
O=C(c1ccc(S(=O)(=O)N2CCOCC2)cc1)N1CCN(c2cccc(Cl)c2)CC1	none
Cc1cc(OCC(=O)NC(C)C)cc(C)c1Cl	none
COc1ccc(CN2CCNC(=O)C2CC(=O)NCCC2=CCCCC2)cc1OC (centres undefined)	none
Cc1cc(NC(=O)CCC(=O)N(CC(=O)NC2CCCC2)c2ccccc2)no1	none
Cc1ccccc1C1NC(=S)NC2=C1C(=O)CCC2 (centres undefined)	none
COCCNC(=O)C(c1ccc(Cl)cc1)N(C(=O)Cn1nnc2ccccc21)c1cccnc1 (centres undefined)	none
Cc1cccn2c(CNCC3(c4ccccc4)CCCC3)c(C(=O)N3CCOCC3)nc12	none
CCn1c([N+](=O)[O-])nc2c1c(=O)[nH]c(=O)n2C	Lmaj promast 100
CCCC(=O)OCCNc1cc(SCc2ccco2)c2nonc2c1[N+](=O)[O-]	Diaphorase inh 71
NC(=O)c1ccccc1NC(=O)c1ccccc1S(=O)(=O)c1ccccc1[N+](=O)[O-]	Lmaj promast 64.6
COc1cccc(NC(=S)N2CCN(c3ccccn3)CC2)c1	none
CCOC(=O)N1CCN(C(=O)c2ccc(Oc3ccc([N+](=O)[O-])cc3)cc2)CC1	none
CCOC(=O)CSc1nc2ccc(N3CCOCC3)cc2c(=O)n1Cc1ccc2c(c1)OCO2	none (no result: WT yeast gro inh)
Cc1ccc(CN2CCSCC2)c(C)c1	none
Cc1cccc(CCNC(=O)C2CCN(S(=O)(=O)c3c(C)noc3C)CC2)c1	Lmaj promast 100
O=C(NC1=NCCS1)c1cccc(NC(=O)c2ccco2)c1	Lmaj promast 98.6
Cc1ccc(NC(=O)COC(=O)CNC(=O)c2ccc3ccccc3c2)c([N+](=O)[O-])c1	none
NC(=S)N=Nc1c(O)n(Cc2ccc(F)cc2)c2ccccc12	none
Cc1cc(C)nc(NC(=O)c2c(-c3ccccc3Cl)noc2C)c1	none
CCOc1ccc(Nc2nc(N3CCCC3)nc(N3CCN(c4ccc(OC)cc4)CC3)n2)cc1	Lmaj promast 55
O=C(COC(=O)c1c2c(nc3ccccc13)/C(=C/c1ccco1)CC2)NC1CCCC1	Lmaj promast 89.1
CCOC(=O)c1c(C)sc2c1N(C(=O)CCl)c1cc(Cl)ccc1S2	Lmaj promast 100.6
COc1ccc2sc(/C=C/c3ccccc3O)[n+](C)c2c1	Lmaj promast 92
COc1ccc(-c2cc(=O)[nH][nH]2)cc1OC	Lmaj promast 84.4
COc1ccccc1NS(=O)(=O)c1cccc(NC(=O)Nc2cccc(Cl)c2)c1	Lmaj promast 100
N#Cc1cc([N+](=O)[O-])c(-n2nnc3ccccc32)c([N+](=O)[O-])c1	none
Cc1cccc(/C=N/n2c(C)cc(C)c(C#N)c2=O)c1	none
COc1ccccc1NC(=O)C(=O)NNC(=O)c1ccco1	none
C/C(=N\Nc1ccccn1)c1ccc(C(C)C)cc1	WT yeast gro inh 76
Cc1ccc(C(=O)c2c(C)oc3c2C(=O)C(=O)c2ccccc2-3)cc1	G6PDH counter 63, Lmaj promast 100, Diaphorase inh 57

Screening data: PubChem, several laboratories
